LEDGF integ inh: blocks HIV-1 LEDGF/p75-dependent DNA integration. TR-FRET IN-LEDGF/p75 DNA integration, Eu/Cy5. inhibition, % at 3.7 µM. actives 0.64% (n = 370,000). AID 743269;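 active means inhibition above the screen-wide mean plus 3 SD, cut at about 13% in these data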;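 further: signal is the Cy5 over europium emission ratio at 671 and 618 nm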
MBD2 inh: blocks human MBD2 binding to methylated DNA; TR-FRET, MBD2 binding to methylated oligonucleotide; inhibition, % at 4.4 µM; actives 0.31% (n = 370,000); in the data active means inhibition above about 13%
UHRF1 MBD2 ctr: blocks human UHRF1 binding to methylated DNA; Q96T88; UHRF1 binding to methylated oligo, TR-FRET; inhibition, % at 4.4 µM; AID 687016; actives 0.75% (n = 370,000); in the data active means inhibition above about 21%;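 further: UHRF1 SRA domain binding a hemimethylated CpG hairpin DNA probe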
rCAG RNA binder: molecules binding r(CAG) RNA repeats; inhibition, % at 3 µM; r(CAG) RNA repeat, TO-PRO-1 dye displacement fluorescence; actives 1.3% (n = 370,000);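 active means inhibition above the plate cutoff, the mean of all test compounds on that plate plus 3 SD, cut at about 35% in these data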;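 further: higher means more dye released from RNA so lower well fluorescence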
ATG4B inhibitor: ATG4B (human) cysteine protease inhibition | Q9Y4P1 | ATG4B cleavage of LC3-PLA2, NBD-HPC fluorescence, 1 h | inhibition, % at 8.33 µM | actives 0.51% (n = 340,000); in the data active means inhibition above about 40%
Target sequence (Q9Y4P1 whole entry, looked up): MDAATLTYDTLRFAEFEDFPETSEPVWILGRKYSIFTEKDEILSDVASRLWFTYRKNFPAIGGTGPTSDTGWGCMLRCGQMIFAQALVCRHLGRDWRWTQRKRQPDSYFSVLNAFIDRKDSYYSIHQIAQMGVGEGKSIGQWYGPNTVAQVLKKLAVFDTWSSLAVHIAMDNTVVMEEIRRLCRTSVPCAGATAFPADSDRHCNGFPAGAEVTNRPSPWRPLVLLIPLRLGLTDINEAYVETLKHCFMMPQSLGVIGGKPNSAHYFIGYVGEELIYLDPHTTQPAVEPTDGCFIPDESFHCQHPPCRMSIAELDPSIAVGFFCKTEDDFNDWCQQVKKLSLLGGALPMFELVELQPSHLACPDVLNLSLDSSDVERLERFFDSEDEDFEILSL
CSN inh: blocks human CSN-mediated cullin deneddylation; Q92905; inhibition, % at 12.5 µM; Purified CSN, SCF-Nedd8-OG deneddylation, fluorescence polarization; actives 0.38% (n = 360,000); AID 651999;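 active means pattern-corrected inhibition above about 35%, with an unprinted fluorescence ratio check between 0.5 and 1.5, limit read from the data, passing the limit was not always enough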
Target sequence (Q92905 whole entry, looked up, one chain of several): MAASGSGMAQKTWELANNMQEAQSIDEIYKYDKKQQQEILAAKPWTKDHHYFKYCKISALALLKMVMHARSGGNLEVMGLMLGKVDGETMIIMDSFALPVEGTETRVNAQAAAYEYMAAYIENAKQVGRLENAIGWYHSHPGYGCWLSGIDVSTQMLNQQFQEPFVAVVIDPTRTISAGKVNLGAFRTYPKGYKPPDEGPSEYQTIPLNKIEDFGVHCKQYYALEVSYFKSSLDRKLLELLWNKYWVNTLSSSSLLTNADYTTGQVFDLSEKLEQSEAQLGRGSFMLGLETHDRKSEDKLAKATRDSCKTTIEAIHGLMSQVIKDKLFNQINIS
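Assay system: HEK293T-derived human Csn5 enzyme; quantity: 0.24 nM enzyme; medium: Tris/NaCl/DTT buffer, pH 7.5; also added: substrate SCFSkp2-Nedd8OG, 10 nM; doses: 12.5 µM compound; schedule: 90 min reaction at room temperature; signal: FP; read-out: % inhibition of substrate cleavage by Csn5; benchmarks: substrate-only high control, full reaction low control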
ATG4B confirm: confirmation of human ATG4B inhibitors | shares compounds with ATG4B inhibitor | ATG4B protease fluorescent substrate cleavage assay | inhibition, % at 8.33 µM | actives 92% (n = 320) | AID 504757; in the data active means inhibition above about 39%
PLA2 ctr: PLA2 (human) inhibition in ATG4B counter-screen; shares compounds with ATG4B inhibitor; purified PLA2, NBD-C6-HPC fluorescence, 45 min; inhibition, % at 8.33 µM; actives 66% (n = 1,600); AID 588402; in the data active means inhibition above about 50%
Large screens that a line does not name were inactive (follow-up assays come after a bar, where shown). Sampled rows, rich in hits. Any-hit rate of the full collection: about 3.1%.

O=C(C1CCN(S(=O)(=O)c2ccc3[nH]c(=O)oc3c2)CC1)N1CCCC1	none (no result: ATG4B inhibitor, CSN inh)
Cc1ccc(CNc2ncnc3cc(Cl)ccc23)cc1	none
C=CCOC/C=C/C#CCN(Cc1ccc(OC)cc1OC)C(=O)Nc1ccccc1	none (no result: ATG4B inhibitor, CSN inh)
CCCCc1ccc(NC(=S)NCc2cccc(OC)c2)cc1	ATG4B inhibitor 79.8 | PLA2 ctr 79.0
O=C(COc1ccccc1Cl)Nc1cc(NC(=O)COc2ccccc2Cl)cc(C(=O)O)c1	none
COc1ccc(C2OCCNC3C2C(=O)N(Cc2ccc(OC)cc2OC)C3Cc2ccccc2)cc1 (stereo unspecified)	none (no result: rCAG RNA binder, ATG4B inhibitor, CSN inh)
CC(C)(C)c1cc(C(=O)NNc2cc(C(F)(F)F)ccc2Cl)n(Cc2ccccc2)n1	ATG4B inhibitor 42.8 | PLA2 ctr 63.1
CC(=O)N[C@H](Cc1c[nH]c2ccccc12)C(=O)O	none
Cc1cc(N/N=C/c2ccc(F)cc2)nc(NCc2ccccc2)n1	ATG4B inhibitor 71 | PLA2 ctr 64
CC(=O)N1CCc2cc(S(=O)(=O)NCCC(=O)N(C)Cc3ccccc3F)ccc21	none (no result: ATG4B inhibitor, CSN inh)
Cc1ccc(-n2c(SCC(=O)Nc3ccccc3-c3ccccc3)nnc2-c2ccccn2)cc1	none (no result: ATG4B inhibitor, CSN inh)
CCOc1cc(/C=C2\CCC/C(=C\c3cc(Cl)c(O)c(OCC)c3)C2=O)cc(Cl)c1O	ATG4B inhibitor 44 | PLA2 ctr 51
O=S1(=O)c2c(cccc2N2CCC[C@H]2CO)O[C@@H]2CCN1C2	none (no result: ATG4B inhibitor, CSN inh)
O=C(NCc1cccc(C(F)(F)F)c1)N1CCN(S(=O)(=O)c2ccccc2F)CC1	ATG4B inhibitor 51 | ATG4B confirm 61 | PLA2 ctr inactive
CCc1c(C)sc2nc(C(C)C)nc(SCC(=O)N3CCc4ccccc4C3)c12	ATG4B inhibitor 45.8 (no result: CSN inh) | PLA2 ctr 50.5
Cc1sc2nc(C(C)C)nc(SCC(=O)N3CCN(C(=O)c4ccco4)CC3)c2c1C	ATG4B inhibitor 47.2 | PLA2 ctr 56.9
Cc1c(Cl)cccc1NC(=S)NC1CCN(Cc2ccccc2)CC1	ATG4B inhibitor 47.9 | PLA2 ctr 58.5
COC(=O)N/N=C\c1cccc(OC(=O)c2cccs2)c1	none
Oc1ccccc1C1SC(c2ccccc2O)SC(c2ccccc2O)S1 (stereo unspecified)	ATG4B inhibitor 62.7 | PLA2 ctr inactive
Cc1nc(N2CCN(C(=O)c3ccco3)CC2)c2c3c(sc2n1)CCC3	ATG4B inhibitor 67.0 | PLA2 ctr 71.2
N#Cc1c(NC(=O)CSc2ccccn2)oc(-c2ccccc2)c1-c1ccccc1	none
Cc1ccc(N=Cc2cc(Cc3ccccc3Cl)cc([N+](=O)[O-])c2O)c(O)c1	ATG4B inhibitor 91.6 (no result: LEDGF integ inh, MBD2 inh, UHRF1 MBD2 ctr, rCAG RNA binder) | PLA2 ctr 79.1
CC(C)CN(C(=O)COc1ccc(Br)cc1C=O)C1CCS(=O)(=O)C1 (stereo unspecified)	ATG4B inhibitor 44.6 | PLA2 ctr 53.1
Cc1c(C(=O)Nc2nccs2)sc2nc(-c3cccs3)cc(C(F)(F)F)c12	ATG4B inhibitor 50 | PLA2 ctr inactive
CC(=O)N1c2c(cc(Br)cc2S(=O)(=O)N2CCN(c3ccccc3F)CC2)CC1C (stereo unspecified)	ATG4B inhibitor 55 | PLA2 ctr 67
Nc1ccc2nc(SCC(=O)c3ccccc3)sc2c1	none
Cc1ccc(F)cc1CNC(=O)c1cc(COc2ccc3ncccc3c2)on1	ATG4B inhibitor 61 | PLA2 ctr 68
CC(C)C[C@H]1COc2cc(Br)ccc2S(=O)(=O)N1Cc1cn(CCC2OCCCO2)nn1	none (no result: ATG4B inhibitor, CSN inh)
Cc1cc(N/N=C/c2ccc(N(C)C)cc2)nc(NCc2ccccc2)n1	none
COc1ccc(-n2c(SCC(=O)Nc3ccc(S(=O)(=O)Nc4cc(C)nc(C)n4)cc3)nnc2-c2ccco2)cc1	none (no result: ATG4B inhibitor, CSN inh)
COc1ccc(S[C@]2(C(=O)N3CCN(c4ncccn4)CC3)CC(=O)N(c3ccccc3)[C@@H]2c2ccc(OC)cc2)cc1	none (no result: ATG4B inhibitor, CSN inh)
Cc1cc(Nc2cccc(F)c2)nc(NCc2ccccc2)n1	none
Cc1ccc(-c2nc3ccccc3[nH]2)cc1NC(=S)NC(=O)c1ccccc1Br	ATG4B inhibitor 41.0 | PLA2 ctr 60.9
COc1ccc(O)c(/C=C2/SC(=S)N(Cc3ccccc3)C2=O)c1	none
Cc1cc(C)cc(NC(=O)c2nnn(Cc3cc(C)ccc3C)c2N)c1	ATG4B inhibitor 57 (no result: LEDGF integ inh, MBD2 inh, UHRF1 MBD2 ctr, rCAG RNA binder) | PLA2 ctr 78
O=C(Nc1ccccc1)Nc1nnc(Cc2ccccc2F)s1	none
CCCCCCCC(=O)N1c2ccccc2NC(=O)C1CC(=O)Nc1ccc(C(=O)O)cc1 (stereo unspecified)	none
Cc1ccc(CN(c2ccc(C(=O)N3CCc4ccccc4C3)cc2)S(C)(=O)=O)cc1	ATG4B inhibitor 55.5 | PLA2 ctr 59.9
NC(=O)CSc1nnc(CNc2cccc(Cl)c2)n1CCc1ccccc1	ATG4B inhibitor 49.3 | PLA2 ctr 66.3
COc1ccc(Cn2ccc3ccc(-c4ccc5ccn(Cc6cccc(F)c6)c5c4)cc32)cc1	none (no result: ATG4B inhibitor, CSN inh)
NC(=O)c1ccc(Oc2ccc(Cl)c3ccccc23)c([N+](=O)[O-])c1	ATG4B inhibitor 62 | PLA2 ctr 54
O=C(CCCN1C(=O)/C(=C/c2ccccc2Cl)SC1=S)NNC(=O)c1ccc(Cl)cc1Cl	none
Cc1cc(Nc2ccc(Cl)cc2)nc(NCc2ccccc2)n1	ATG4B inhibitor 44 | ATG4B confirm 69 | PLA2 ctr inactive
O=C(NCc1cccc(F)c1)c1ccc(N2C(=O)Cn3c(cc4sccc43)C2=O)cc1	ATG4B inhibitor 41.2 | PLA2 ctr inactive
CC(=O)c1cc(-c2cc(C(=O)O)cc([N+](=O)[O-])c2)c(=O)n2c1CCC2	none (no result: ATG4B inhibitor, CSN inh)
CC(C)c1cc(C(C)C)c(S(=O)(=O)N2CCC(c3cn4ccccc4n3)CC2)c(C(C)C)c1	none (no result: ATG4B inhibitor, CSN inh)
Cc1oc(-c2ccccc2Cl)nc1CS(=O)CC(=O)NCc1ccccc1Cl (stereo unspecified)	ATG4B inhibitor 45.6 | ATG4B confirm 59.9 | PLA2 ctr inactive
C1=C(CCNc2ncnc3c2[nH]c2ccccc23)CCCC1	ATG4B inhibitor 49.3 | PLA2 ctr 63.7
CC(=O)Nc1cc(C(=O)N2CCc3ccccc3C2)ccc1Sc1ccc(C)cc1	ATG4B inhibitor 46.1 | PLA2 ctr 52.7
Cc1ccccc1CN1CCCCC(NC(=O)Nc2ccccc2-c2ccccc2)C1=O (stereo unspecified)	none (no result: ATG4B inhibitor, CSN inh)
COC(=O)[C@@]12CCCCC=C1N(CCc1ccc(Cl)cc1)C(=O)[C@H]2CC(=O)NCC1CCCCC1	none (no result: ATG4B inhibitor, CSN inh)

Screening data (PubChem)
